Test results as given in ChEMBL document CHEMBL3085721, “Nonhydrolyzable ATP analogues as selective inhibitors of human NPP1: a combined computational/experimental study” (J Med Chem, 2013).
The source made the active and inactive calls. No cut-off for these calls is given here.

Columns and labels:
[1] = molecular target: T1, Ectonucleoside triphosphate diphosphohydrolase 8 (Homo sapiens) (UniProt Q5MY95); assay: Inhibition of human NTPDase8 assessed as amount of inorganic phosphate released using ATP as the substrate preincubated at 100 uM for 3 mins before substrate addition after 15 mins by malachite green reagent method
T1 sequence (whole entry): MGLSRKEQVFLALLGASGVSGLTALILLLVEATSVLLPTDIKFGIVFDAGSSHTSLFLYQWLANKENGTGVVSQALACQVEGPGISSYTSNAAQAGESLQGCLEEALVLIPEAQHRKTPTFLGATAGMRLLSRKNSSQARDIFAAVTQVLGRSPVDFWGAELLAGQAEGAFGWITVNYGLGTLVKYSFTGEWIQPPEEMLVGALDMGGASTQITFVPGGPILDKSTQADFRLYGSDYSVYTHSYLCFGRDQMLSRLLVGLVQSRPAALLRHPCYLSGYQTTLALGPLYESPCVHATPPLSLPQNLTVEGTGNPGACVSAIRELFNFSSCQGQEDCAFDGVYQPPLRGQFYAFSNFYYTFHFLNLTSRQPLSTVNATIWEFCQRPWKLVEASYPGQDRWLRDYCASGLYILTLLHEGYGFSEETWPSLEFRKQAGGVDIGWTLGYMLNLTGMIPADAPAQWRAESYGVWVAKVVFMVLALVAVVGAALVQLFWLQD
Outline: (§1)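 Crude extracts of COS-7 cells transiently transfected with human NTPDase1, -2, -3 or -8, preincubated 3 min at 37 °C in Tris-Ringer medium pH 7.4 with analogue (final 100 μM). Started with 100 μM ATP, stopped after 15 min with malachite green; released Pi read at 630 nm. ATP alone set as 100%. Mean ± SD of 3−6 experiments in triplicate.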

[2] = molecular target: T2, Ectonucleotide pyrophosphatase/phosphodiesterase family member 1 (Homo sapiens) (UniProt P22413); assay: Competitive inhibition of human NPP1 expressed in COS7 cells assessed as production of p-nitrophenol using pnp-TMP as the substrate preincubated at 25 to 100 uM for 3 mins before substrate addition measured after 15 mins by Dixon/Cornish Bowden method; format: cell-based; settings: COS-7
T2 sequence (whole entry): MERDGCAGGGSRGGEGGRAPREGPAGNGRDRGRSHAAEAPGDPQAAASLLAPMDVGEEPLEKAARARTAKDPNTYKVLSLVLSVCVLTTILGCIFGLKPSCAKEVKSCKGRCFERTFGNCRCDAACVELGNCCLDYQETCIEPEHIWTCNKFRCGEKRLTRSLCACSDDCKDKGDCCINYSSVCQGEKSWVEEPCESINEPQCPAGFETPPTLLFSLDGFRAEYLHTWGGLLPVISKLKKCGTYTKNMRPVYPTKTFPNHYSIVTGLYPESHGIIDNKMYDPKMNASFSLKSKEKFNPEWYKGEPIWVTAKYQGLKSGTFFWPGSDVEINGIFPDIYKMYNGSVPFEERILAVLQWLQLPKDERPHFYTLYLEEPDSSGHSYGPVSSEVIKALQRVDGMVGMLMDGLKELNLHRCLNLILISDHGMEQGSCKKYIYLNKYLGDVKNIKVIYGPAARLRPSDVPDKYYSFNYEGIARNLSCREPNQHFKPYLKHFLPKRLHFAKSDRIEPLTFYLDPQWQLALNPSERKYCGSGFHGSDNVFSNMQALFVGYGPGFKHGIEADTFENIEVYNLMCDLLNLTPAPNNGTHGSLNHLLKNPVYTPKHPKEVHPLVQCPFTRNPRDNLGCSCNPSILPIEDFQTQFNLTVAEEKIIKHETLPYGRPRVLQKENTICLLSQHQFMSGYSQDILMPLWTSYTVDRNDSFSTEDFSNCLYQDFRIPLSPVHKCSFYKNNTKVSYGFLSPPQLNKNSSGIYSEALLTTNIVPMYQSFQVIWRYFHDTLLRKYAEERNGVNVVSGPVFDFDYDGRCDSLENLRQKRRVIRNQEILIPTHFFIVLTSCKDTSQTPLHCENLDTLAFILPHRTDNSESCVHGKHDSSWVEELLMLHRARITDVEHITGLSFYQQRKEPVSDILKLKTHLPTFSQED
Outline: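 Crude protein extract from COS-7 cells transiently transfected with human NPP1 (sonicated, debris cleared at 300g), preincubated 3 min at 37 °C with inhibitor (0, 25, 50, 100 μM) in 1 mM CaCl2, 140 mM NaCl, 5 mM KCl, 50 mM Tris pH 8.5. pnp-TMP (25, 50, 100 μM) added; p-nitrophenol read at 410 nm after 15 min. Ki,app and inhibition type from Dixon and Cornish-Bowden plots, three independent experiments.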

[3] = molecular target: T2, Ectonucleotide pyrophosphatase/phosphodiesterase family member 1 (Homo sapiens); assay: Inhibition of NPP1 in human HTB-85 cells assessed as production of p-nitrophenol using pnp-TMP at 100 uM measured after 20 mins by spectrophotometry; format: cell-based
Outline: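 Intact osteocarcinoma HTB85 (SaOS-2) cells in 24-well plates, 0.5 mL incubation mixture, analogue and pnp-TMP each at 100 μM. After 20 min an aliquot was read for p-nitrophenol at 410 nm. Substrate alone set as 100%. Mean ± SD of three experiments in triplicate.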

[4] = molecular target: T3, Ectonucleoside triphosphate diphosphohydrolase 2 (Homo sapiens) (UniProt Q9Y5L3); assay: Inhibition of human NTPDase2 assessed as amount of inorganic phosphate released using ATP as the substrate preincubated at 100 uM for 3 mins before substrate addition after 15 mins by malachite green reagent method; outline: as §1
T3 sequence (whole entry): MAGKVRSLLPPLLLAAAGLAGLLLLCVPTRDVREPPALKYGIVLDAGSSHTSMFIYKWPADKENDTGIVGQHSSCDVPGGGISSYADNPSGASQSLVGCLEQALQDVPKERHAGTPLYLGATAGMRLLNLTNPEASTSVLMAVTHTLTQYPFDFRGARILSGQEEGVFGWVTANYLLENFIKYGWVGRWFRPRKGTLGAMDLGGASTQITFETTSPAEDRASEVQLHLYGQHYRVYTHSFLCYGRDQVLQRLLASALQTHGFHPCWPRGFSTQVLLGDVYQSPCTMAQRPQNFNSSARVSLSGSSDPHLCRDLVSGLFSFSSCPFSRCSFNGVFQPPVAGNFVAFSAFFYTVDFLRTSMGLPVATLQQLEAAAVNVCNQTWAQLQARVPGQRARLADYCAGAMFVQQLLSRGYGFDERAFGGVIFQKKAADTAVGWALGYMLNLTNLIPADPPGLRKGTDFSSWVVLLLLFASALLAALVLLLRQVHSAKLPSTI

[5] = molecular target: T2, Ectonucleotide pyrophosphatase/phosphodiesterase family member 1 (Homo sapiens); assay: Inhibition of human NPP1 expressed in COS7 cells assessed as production of p-nitrophenol using pnp-TMP as the substrate preincubated at 100 uM for 3 mins before substrate addition measured after 15 mins […]; format: cell-based; settings: COS-7
Outline: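 Crude extracts of COS-7 cells transiently transfected with human NPP1 or NPP3, preincubated 3 min at 37 °C in 1 mM CaCl2, 140 mM NaCl, 5 mM KCl, 50 mM Tris pH 8.5 with analogue at 100 μM. Reaction started with 100 μM pnp-TMP; p-nitrophenol at 410 nm after 15 min. Activity without analogue set as 100%. Mean ± SD of 3−6 experiments in triplicate.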

SMILES	inhibition [1] [%]	inhibition [2]	inhibition [3] [%]	inhibition [4] [%]	inhibition [5] [%]
B[P@@](=O)(OC[C@H]1O[C@@H](n2cnc3c(N)ncnc32)[C@H](O)[C@@H]1O)OP(=O)(O)CP(=O)(O)O	< 18	Active	90	< 18	90
B[P@](=O)(OC[C@H]1O[C@@H](n2cnc3c(N)nc(SC)nc32)[C@H](O)[C@@H]1O)OP(=O)(O)CP(=O)(O)O	< 18	Active	90	< 18	80
B[P@](=O)(OC[C@H]1O[C@@H](n2cnc3c(N)ncnc32)[C@H](O)[C@@H]1O)OP(=O)(O)CP(=O)(O)O	< 18	Active	41	< 18	80
B[P@@](=O)(OC[C@H]1O[C@@H](n2cnc3c(N)nc(SC)nc32)[C@H](O)[C@@H]1O)OP(=O)(O)C(F)(F)P(=O)(O)O	30			50	90
CSc1nc(N)c2ncn([C@@H]3O[C@H](COP(=O)(O)C(F)(F)P(=O)(O)O)[C@@H](O)[C@H]3O)c2n1	< 18	Active	41	< 18	90
